Screening results: PubChem BioAssay, several laboratories
Hits are enriched below; roughly 3% of the tested compounds scored in any of these assays.
CendR NRP1 mod: NRP-1/CendR interaction modulation | O14786 | FAM-RPARPAR peptide binding to NRP-1, fluorescence polarization | inhibition, % at 25 µM | actives 0.85% (n = 360,000);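 active = inhibition or corrected inhibition above about 18%, plus a signal ratio from 0.5 to 1.5, limit read from the data, passing the limit was not always enough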
Target sequence (O14786 whole entry, looked up): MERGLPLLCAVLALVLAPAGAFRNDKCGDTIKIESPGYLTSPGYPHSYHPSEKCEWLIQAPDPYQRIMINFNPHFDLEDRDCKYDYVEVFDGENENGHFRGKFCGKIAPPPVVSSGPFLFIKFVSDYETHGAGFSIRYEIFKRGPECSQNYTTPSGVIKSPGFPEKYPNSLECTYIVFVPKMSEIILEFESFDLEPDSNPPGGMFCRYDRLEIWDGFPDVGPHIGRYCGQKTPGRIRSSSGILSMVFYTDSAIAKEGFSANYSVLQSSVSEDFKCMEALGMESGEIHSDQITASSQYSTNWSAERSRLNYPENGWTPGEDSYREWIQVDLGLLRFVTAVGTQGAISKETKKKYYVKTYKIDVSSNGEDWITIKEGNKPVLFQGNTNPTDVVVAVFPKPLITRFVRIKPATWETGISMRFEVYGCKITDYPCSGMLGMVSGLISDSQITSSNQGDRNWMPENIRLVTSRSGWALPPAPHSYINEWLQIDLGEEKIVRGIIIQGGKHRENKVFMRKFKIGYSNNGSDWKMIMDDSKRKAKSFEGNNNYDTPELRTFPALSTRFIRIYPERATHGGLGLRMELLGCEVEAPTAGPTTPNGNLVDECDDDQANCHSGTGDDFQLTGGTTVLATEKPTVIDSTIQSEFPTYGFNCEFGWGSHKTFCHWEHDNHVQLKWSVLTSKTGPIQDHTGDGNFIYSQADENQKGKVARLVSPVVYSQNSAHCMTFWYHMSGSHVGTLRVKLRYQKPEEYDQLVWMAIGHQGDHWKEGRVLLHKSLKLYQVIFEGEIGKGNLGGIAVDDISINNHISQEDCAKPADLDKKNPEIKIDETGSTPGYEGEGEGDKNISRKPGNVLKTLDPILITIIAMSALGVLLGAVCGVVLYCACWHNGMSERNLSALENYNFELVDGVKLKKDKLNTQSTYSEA
HIF activator: HIF pathway transcriptional activation | U2OS HRE-luciferase reporter, luminescence; normalized: DMSO 0%, desferrioxamine 100% | activation, % at 7.5 µM (by protocol) | actives 0.32% (n = 300,000) | AID 1910;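 active = mean activation of at least 10% of the iron chelator positive control signal, with at least half of replicates also reaching 10%; inconclusive = mean and replicate majority disagree about reaching 10%; inactive = mean and most replicates under 10%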
V-ATPase pHluor: yeast V-ATPase proton transport regulation by pHLuorin; response, % at 10 µM; actives 0.37% (n = 350,000); S. cerevisiae, pHLuorin cytosolic pH fluorescence; in the data active = response mostly above about 7.3%, no sharp cut-off; inactive = mostly below about 5.4%; note: actives read high
AI-2 QS mod: modulates the Vibrio harveyi AI-2 quorum sensing system. actives 0.4% (n = 300,000). AID 2094. Vibrio harveyi JMH597 AI-2 luminescence/OD600 ratio, 9 h; active compounds read low; strain lacks LuxN and CqsS sensors; 0 = neutral-control median. activity change, % at 7.5 µM; in the data active = activity change below about -75%, passing the limit was not always enough; inconclusive = no clear call, values can overlap the other calls;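 note: luminescence divided by OD600 gain over 9 h not by final OD600 alone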
T cruzi inh: T. cruzi replication inhibition. T. cruzi beta-gal in NIH3T3, luminescence, 90 h. inhibition, % (concentration not given with the values). actives 1.4% (n = 300,000);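 active = mean inhibition across valid replicates above about 55%, limit read from the data; inconclusive = mean below that limit but half or more replicates reach it; inactive = mean below it, under half of replicates reach it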;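 note: signal also drops with host cell toxicity which is not excluded here; higher percent means less beta-gal luminescence so fewer parasites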
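Material: NIH/3T3 host cells with β-galactosidase reporter T. cruzi; Input: 5,000 host fibroblasts per well; Medium: DMEM, 2% fetal bovine serum; Compound: 50 nL DMSO compound solution per well; Schedule: 3 h host attachment, then at least 90 h co-culture; Detection: luminescent β-galactosidase signal after 60 min lysis.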
CR mimetic SO: yeast age-related superoxide inhibition as caloric restriction mimetic | superoxide response (% of plate mean), % at 10 µM | S. cerevisiae aged cells, superoxide DHE fluorescence; active compounds read low | actives 0.18% (n = 330,000);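 active = superoxide response under a set limit, about three screen SD below normal, cut at about 65% in these data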;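 note: yeast aged for seven days with compound at 30 °C before DHE staining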
JMH597 growth: retest: blocks Vibrio harveyi JMH597 growth | shares compounds with AI-2 QS mod | OD600 absorbance, 9 h; lacks LuxN and CqsS sensors | growth inhibition, % at 7.5 µM | actives 1% (n = 750) | AID 2726;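 active = every replicate shows growth inhibition above 50%; inconclusive = at least half, but not all, replicates pass that cutoff; inactive = fewer than half of replicates pass it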
BB721 lum counter: retest counter-screen: BB721 constitutive quorum sensing luminescence decrease; shares compounds with AI-2 QS mod; Vibrio harveyi BB721 luminescence, 9 h; inhibition, % at 7.5 µM; actives 95% (n = 750); AID 2727;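 active = inhibition above about 80% in every replicate, not just on average, limit read from the data; inconclusive = at least half of replicates past the limit, but not all; inactive = fewer than half of replicates past the limit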
BB721 growth rt: retest Vibrio harveyi BB721 growth inhibition | shares compounds with AI-2 QS mod | OD600 absorbance, 9 h | actives 3% (n = 750) | growth inhibition, % at 7.5 µM;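 active = every replicate shows growth inhibition above 50%; inconclusive = at least half but not all replicates above 50% inhibition; inactive = under half of replicates above 50% inhibition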
AI-2 QS JMH597: Vibrio harveyi AI-2 signaling luminescence modulation – JMH597 strain, confirmation. Vibrio harveyi JMH597 AI-2 quorum sensing luminescence, 9 h; luxN and CqsS knockout, AI-2 only. actives 97% (n = 750). inhibition, % at 7.5 µM. shares compounds with AI-2 QS mod;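 active = every replicate shows more than 75% inhibition of signal versus neutral control wells; inconclusive = half to three quarters of replicates exceed 75% inhibition; inactive = fewer than half of replicates exceed 75% inhibition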
CR mimetic CP: confirmation of caloric restriction mimetics inhibiting yeast age-related superoxide. shares compounds with CR mimetic SO. S. cerevisiae aging, superoxide DHE fluorescence; active compounds read low. actives 1% (n = 850). superoxide response (% of plate), % at 10 µM;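 active = superoxide signal below 65% of the plate average of sample wells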;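 note: cells aged with compound for 7 days at 30 degrees C before staining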
DHE counter: counter-screen for compounds affecting DHE oxidation and fluorescence in yeast | fluorescence response, % at 10 µM | 850 tested, under 10 active | shares compounds with CR mimetic SO | S. cerevisiae BY4741, flow cytometry; active compounds read low | AID 435000;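 active = fluorescence response below 15%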;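 note: lower means stronger quenching of DHE signal or ROS scavenging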
VATPase regulator: yeast V-ATPase proton transport regulation. shares compounds with V-ATPase pHluor. S. cerevisiae pHLuorin cytosolic pH. response, % at 10 µM. actives 2% (n = 980). AID 602197; in the data active = response above about 24%
Each line names hits and unclear results; the compound was inactive in the other large screens (follow-up assays come after a bar, where shown).

CCC(=Nc1ccccc1O)C1=C(O)CC(c2ccccc2)CC1=O (centres undefined)	CR mimetic SO 62 | CR mimetic CP inactive | DHE counter inactive
Cc1cc(C)n2nc(-c3cccc(Br)c3)cc2n1	none | CR mimetic CP inactive | DHE counter inactive
CCCNS(=O)(=O)c1ccc(OCC(=O)OC)cc1	none
O=C(N/N=C/c1ccccc1C(=O)O)c1ccccc1Br	none
CC(C)=NNc1nc2sc3c(c2c(=O)[nH]1)CC(C)(C)OC3	CR mimetic SO 50 | CR mimetic CP inactive | DHE counter inactive
N#CCCN(Cc1ccccc1)C(=S)NC(=O)c1ccccc1	CR mimetic SO 57.2 | CR mimetic CP inactive | DHE counter inactive
CN(C)S(=O)(=O)c1ccc(C(=O)OCn2nnc3ccccc3c2=O)cc1	AI-2 QS mod -89, CR mimetic SO 65 | JMH597 growth inactive | BB721 lum counter 96 | BB721 growth rt inactive | AI-2 QS JMH597 97 | CR mimetic CP inactive | DHE counter inactive
COC(=O)c1ccc2[nH]c(C3(O)CCCCC3)c(C)c2c1	none (no result: HIF activator, AI-2 QS mod, T cruzi inh)
COc1ccc(Cc2nnc(NC(=O)Nc3ccc(F)cc3)s2)cc1	none
Cc1nc(-c2ccc(S(=O)(=O)Nc3cc(S(=O)(=O)N(C)C)ccc3C)s2)cs1	CR mimetic SO 64 | CR mimetic CP inactive | DHE counter inactive
O=C(N/C(=C/c1ccc(Br)cc1)C(=O)N1CCOCC1)c1ccc(Br)o1	none
CCCCCC(=O)NC(=S)Nc1cccc(C(C)=O)c1	AI-2 QS mod -95, CR mimetic SO 60 | JMH597 growth inactive | BB721 lum counter 95 | BB721 growth rt inactive | AI-2 QS JMH597 96 | CR mimetic CP inactive | DHE counter inactive
Cc1cccn2c(=O)c3cc(C(=O)NCc4ccco4)c(=N)n(C(C)C)c3nc12	CR mimetic SO 64 | CR mimetic CP inactive | DHE counter inactive
O=C(Cn1cnc2ccccc2c1=O)Nc1nc2ccccc2s1	none
COc1ccc(C)cc1NC(=O)CN1CCN(c2ccccn2)CC1	none | CR mimetic CP inactive | DHE counter inactive
CSCCC(NC(=O)C1CCC(C)CC1)C(=O)NCCN1CCOCC1 (centres undefined)	CR mimetic SO 58 | CR mimetic CP inactive | DHE counter inactive
COc1ccc(CC(=O)N(Cc2ccccc2)c2cccc(C)c2)cc1OC	CR mimetic SO 64 | CR mimetic CP inactive | DHE counter inactive
Cc1cc(Cl)c(S(=O)(=O)N/N=C/c2ccc3c(c2)OCO3)c(Cl)c1	none
CCc1c(C)nc2cc(-c3ccccc3)[nH]n2c1=O	none | CR mimetic CP inactive | DHE counter inactive
O=C(N/N=C/c1ccco1)c1[nH]ncc1Br	CR mimetic SO 61 (no result: HIF activator, T cruzi inh) | CR mimetic CP inactive | DHE counter inactive
COc1ccc(C)cc1N(C(=O)c1cccc(F)c1)c1nc2ccccc2s1	CR mimetic SO 48 (no result: HIF activator, AI-2 QS mod, T cruzi inh) | CR mimetic CP inactive | DHE counter inactive
COc1ccc(C(=O)Nc2ccc(NC(C)=O)cc2)cc1S(=O)(=O)N1CCCC1	none (no result: HIF activator, AI-2 QS mod, T cruzi inh)
CCOC(=O)c1c(CSc2ccccc2)n(C)c2ccc(O)c(CN3CCN(C)CC3)c12	none
O=C(CN1CCN(c2ccc([N+](=O)[O-])cc2)CC1)Nc1ccccn1	CR mimetic SO 60.2 | CR mimetic CP inactive | DHE counter inactive
COC(=O)[C@@]1(Cc2ccccc2)[C@H]2C(=O)N(Cc3ccccc3)C(=O)[C@H]2[C@H]2CN=C(SCC3CC3)N21	none (no result: HIF activator, AI-2 QS mod, T cruzi inh)
N#Cc1cc(N)c(Nc2ccccc2)cc1C#N	none
Cc1ccc(-c2nnc(Nc3ccc(CC(N)=O)cc3)c3ccccc23)cc1S(N)(=O)=O	none | CR mimetic CP inactive | DHE counter inactive
CCOc1ccccc1OCCN1CCC(Cc2ccccc2)CC1	none
Cn1c2ccccc2c2c(C(=O)N3CCN(C(=O)c4ccco4)CC3)cn(C3CCCCC3)c(=O)c21	none
CC(=NCCc1ccccc1)C1=C(O)C(c2ccccc2)OC1=O (centres undefined)	CR mimetic SO 52 | CR mimetic CP inactive | DHE counter inactive
C[C@]12CCC(=O)CC1CCC1C2CC[C@@]2(C)C1CC[C@@]21CCO1 (some centres undefined)	none
O=C(CN1CCN(c2ccccn2)CC1)Nc1ccc(F)cc1F	none | CR mimetic CP inactive | DHE counter inactive
COc1ccc(/C=C/C(=O)c2ccc(O)cc2)cc1	V-ATPase pHluor 9.3, AI-2 QS mod -93 | JMH597 growth inactive | BB721 lum counter 97 | BB721 growth rt inactive | AI-2 QS JMH597 97 | VATPase regulator inactive
CCC(C)(C)c1ccc(OCCCC[n+]2ccc(C)cc2)c(C(C)(C)CC)c1	CR mimetic SO 61 (no result: CendR NRP1 mod, V-ATPase pHluor) | CR mimetic CP inactive | DHE counter inactive
COC(=O)c1sc(-c2ccccc2)cc1NC(=O)c1ccccc1	none
CCOc1ccc(NS(=O)(=O)c2ccc(N)cc2)cc1	AI-2 QS mod inconclusive | JMH597 growth inactive | BB721 lum counter 99 | BB721 growth rt inactive | AI-2 QS JMH597 100 | CR mimetic CP inactive | DHE counter inactive
Cc1cc(C)nc(Nc2ccc(Br)cc2C(=O)O)n1	none
CCCNS(=O)(=O)c1ccc(CCC(=O)NCCc2ccc(OC)c(OC)c2)cc1	none
COC(=O)c1ccccc1NC(=O)CN1CCN(c2ccccn2)CC1	none | CR mimetic CP inactive | DHE counter inactive
COc1ccc(CC(=O)Nc2nc(-c3cccnc3)cs2)cc1	CR mimetic SO 63 | CR mimetic CP inactive | DHE counter inactive
COc1cccc(CC(=O)Nc2nc(-c3cccnc3)cs2)c1	none
COc1ccc(C(=O)OCn2nnc3ccccc3c2=O)cc1OC	none
COc1cc2c(cc1OC)C(COc1ccccc1OC)N(C(=O)c1ccco1)CC2 (centres undefined)	none
